Test results as given in ChEMBL document CHEMBL2010694, “Indolyl and dihydroindolyl N-glycinamides as potent and in vivo active NPY5 antagonists” (Bioorg Med Chem Lett, 2012).
Values after ≈ are worked out from the molar mass of the structure shown.

Legend:
[1] = biological target: T1, Neuropeptide Y receptor type 5 (Homo sapiens, UniProt Q15761); experiment: Displacement of [125I]peptide YY from human NPY5 receptor
T1 sequence (Q15761 whole entry): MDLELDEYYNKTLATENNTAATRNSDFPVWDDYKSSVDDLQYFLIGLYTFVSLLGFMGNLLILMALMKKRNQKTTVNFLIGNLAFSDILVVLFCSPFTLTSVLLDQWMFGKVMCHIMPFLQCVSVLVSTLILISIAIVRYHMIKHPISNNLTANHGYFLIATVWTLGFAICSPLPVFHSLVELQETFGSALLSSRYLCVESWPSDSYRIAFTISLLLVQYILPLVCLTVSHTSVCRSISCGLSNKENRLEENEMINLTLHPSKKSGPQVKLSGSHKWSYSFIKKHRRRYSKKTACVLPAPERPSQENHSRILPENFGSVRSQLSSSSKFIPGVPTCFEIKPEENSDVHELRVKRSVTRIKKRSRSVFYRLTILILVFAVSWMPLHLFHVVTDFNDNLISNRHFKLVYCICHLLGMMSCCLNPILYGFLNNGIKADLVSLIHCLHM

Liver microsomes [2] = experiment: Intrinsic clearance in human liver microsomes at 1 uM by LC/MS analysis; type: ADME, Microsome
In short: (§1)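 Compound incubated with human or rat liver microsomes; reaction quenched with acetonitrile, centrifuged, and remaining drug in supernatant measured by LC/MS to estimate T1/2, from which intrinsic clearance was derived.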

Liver microsomes [3] = experiment: Intrinsic clearance in rat liver microsomes at 1 uM by LC/MS analysis; type: ADME, Microsome; in short: as §1
Brain [4] = experiment: Drug uptake in Sprague-Dawley rat brain at 10 mg/kg, po by LC-MS/MS analysis; type: ADME, organism-based; design: dose 10 mg/kg, route oral; conditions: in vivo, read-out: Drug uptake
In short: (§2)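 Male Sprague-Dawley rats (300–350 g), femoral artery cannulated; single 10 mg/kg oral dose in an appropriate vehicle, N = 3. Blood taken predose, 1, 2 and 4 h; brains then collected and stored at -80 °C. Equal portions of plasma or homogenized brain from the three rats pooled per time point, protein precipitated, quantified by LC/MS/MS.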

Plasma [5] = experiment: Plasma concentration in Sprague-Dawley rat at 10 mg/kg, po by LC-MS/MS analysis; type: ADME, organism-based; design: dose 10 mg/kg, route oral; conditions: in vivo; in short: as §2
Plasma [6] = experiment: Plasma concentration in Sprague-Dawley rat assessed as 2-(5-chloro-1H-indol-1-yl)-N-(4-((propan-2 ylsulfonamido)methyl)cyclohexyl)acetamide level at 10 mg/kg, po after 1 hr by LC-MS/MS analysis; type: ADME, organism-based; design: dose 10 mg/kg, route oral; conditions: in vivo; in short: as §2
Brain [7] = experiment: Drug uptake in Sprague-Dawley rat brain assessed as 2-(5-chloro-1H-indol-1-yl)-N-(4-((propan-2-ylsulfonamido)methyl)cyclohexyl)acetamide level at 10 mg/kg, po after 1 hr by LC-MS/MS analysis; type: ADME, organism-based; design: dose 10 mg/kg, route oral; conditions: in vivo, read-out: Drug uptake; in short: as §2
[8] = Solubility of the compound at pH 7.4; type: physicochemical; conditions: buffer
[9] = Lipophilicity, log D of the compound at pH 7.4; type: physicochemical; conditions: buffer
[10] = Protein binding in human; type: ADME, organism-based; conditions: plasma, read-out: PB (converted)
Cytochrome P450 3A4 = Cytochrome P450 3A4 (Homo sapiens, UniProt P08684); experiment: Inhibition of CYP3A4; type: ADME
Cytochrome P450 2C8 = biological target: T2, Cytochrome P450 2C8 (Homo sapiens, UniProt P10632); experiment: Inhibition of CYP2C8; type: ADME
T2 sequence (P10632 whole entry): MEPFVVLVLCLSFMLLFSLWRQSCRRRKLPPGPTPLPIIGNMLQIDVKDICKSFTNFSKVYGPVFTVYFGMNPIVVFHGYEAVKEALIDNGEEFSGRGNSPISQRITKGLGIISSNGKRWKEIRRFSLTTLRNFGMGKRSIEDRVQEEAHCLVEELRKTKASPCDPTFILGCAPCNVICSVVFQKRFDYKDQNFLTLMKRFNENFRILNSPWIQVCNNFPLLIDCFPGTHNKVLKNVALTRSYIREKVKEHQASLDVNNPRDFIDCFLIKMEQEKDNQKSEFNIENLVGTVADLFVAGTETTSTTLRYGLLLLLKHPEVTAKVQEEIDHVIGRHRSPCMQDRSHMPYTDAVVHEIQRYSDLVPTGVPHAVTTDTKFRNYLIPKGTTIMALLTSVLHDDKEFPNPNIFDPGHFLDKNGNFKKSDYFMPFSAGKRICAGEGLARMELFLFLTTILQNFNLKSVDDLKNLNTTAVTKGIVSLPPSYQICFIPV

Cytochrome P450 1A2 = biological target: T3, Cytochrome P450 1A2 (Homo sapiens, UniProt P05177); experiment: Inhibition of CYP1A2; type: ADME
T3 sequence (P05177 whole entry): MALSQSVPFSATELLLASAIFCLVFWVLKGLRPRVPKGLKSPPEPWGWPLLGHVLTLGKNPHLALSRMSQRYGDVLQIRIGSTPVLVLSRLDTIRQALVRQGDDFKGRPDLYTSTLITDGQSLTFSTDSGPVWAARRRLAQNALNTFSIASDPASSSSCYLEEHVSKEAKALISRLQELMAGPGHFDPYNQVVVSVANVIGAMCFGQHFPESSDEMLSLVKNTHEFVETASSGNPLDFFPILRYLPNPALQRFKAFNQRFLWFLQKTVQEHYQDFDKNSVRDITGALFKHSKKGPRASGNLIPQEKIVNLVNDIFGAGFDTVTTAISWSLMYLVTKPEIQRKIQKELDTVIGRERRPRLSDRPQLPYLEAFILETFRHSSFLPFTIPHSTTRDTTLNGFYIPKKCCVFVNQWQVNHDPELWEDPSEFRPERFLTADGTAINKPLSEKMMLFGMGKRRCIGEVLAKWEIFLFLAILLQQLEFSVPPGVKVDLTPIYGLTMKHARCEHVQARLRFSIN

Cytochrome P450 2C19 = Cytochrome P450 2C19 (Homo sapiens, UniProt P33261); experiment: Inhibition of CYP2C19; type: ADME
Cytochrome P450 2D6 = Cytochrome P450 2D6 (Homo sapiens, UniProt P10635); experiment: Inhibition of CYP2D6; type: ADME
[11] = Absolute oral bioavailability in Sprague-Dawley rat at 2 mg/kg after 24 hrs wash out period by HPLC analysis; type: ADME, organism-based; conditions: in vivo
In short: (§3)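 Male Sprague-Dawley rats (200–250 g), jugular and carotid artery cannulated; compound dissolved in 20% beta cyclodextrin, pH adjusted with methane sulfonic acid. Serial blood sampled at 12 time points over 24 h post dose by automated sampler; plasma from centrifugation analysed by HPLC; PK parameters by non-compartmental analysis of plasma concentration–time profile.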

[12] = Clearance in Sprague-Dawley rat blood at 2 mg/kg, po and 1 mg/kg, iv after 24 hrs wash out period by HPLC analysis; type: ADME, organism-based; conditions: whole blood; in short: as §3
[13] = Clearance in Sprague-Dawley rat plasma at 2 mg/kg, po and 1 mg/kg, iv after 24 hrs wash out period by HPLC analysis; type: ADME, organism-based; in short: as §3
[14] = Half life in Sprague-Dawley rat plasma at 2 mg/kg, po and 1 mg/kg, iv after 24 hrs wash out period by HPLC analysis; type: ADME, organism-based; in short: as §3
[15] = Tmax in Sprague-Dawley rat plasma at 2 mg/kg, po and 1 mg/kg, iv after 24 hrs wash out period by HPLC analysis; type: ADME, organism-based; in short: as §3
[16] = Cmax in Sprague-Dawley rat plasma at 2 mg/kg, po and 1 mg/kg, iv after 24 hrs wash out period by HPLC analysis; type: ADME, organism-based; in short: as §3
[17] = Volume of distribution at steady state in Sprague-Dawley rat plasma at 2 mg/kg, po and 1 mg/kg, iv after 24 hrs wash out period by HPLC analysis; type: ADME, organism-based; conditions: read-out: Vdss; in short: as §3
Rattus norvegicus = experiment: Antiobesity activity in po dosed cPP-induced feeding Sprague-Dawley rat model assessed as reduction in food intake measured 1 hr post cpp challenge; type: functional
In short: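 Rats pretreated orally at 0.1, 1 or 10 mg/kg (vehicle 20% cyclodextrin) 1 h before intracerebroventricular infusion of Y5-selective peptide agonist cPP, 0.6 nmol in normal saline; food intake recorded, n = 7–14 per group.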

[18] = Drug uptake in cPP-induced feeding Sprague-Dawley rat model brain at 0.1 mg/kg, po after 1 hr; type: ADME, organism-based; design: dose 0.1 mg/kg, route oral; conditions: read-out: Drug uptake
In short: (§4)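 Satellite animals from the cPP feeding study dosed orally at 0.1, 1 or 10 mg/kg; plasma (ng/mL) and brain (ng/g) levels measured 1 h after dosing.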

[19] = Drug uptake in cPP-induced feeding Sprague-Dawley rat model brain at 1 mg/kg, po after 1 hr; type: ADME, organism-based; design: dose 1 mg/kg, route oral; conditions: read-out: Drug uptake; in short: as §4
[20] = Drug uptake in cPP-induced feeding Sprague-Dawley rat model brain at 10 mg/kg, po after 1 hr; type: ADME, organism-based; design: dose 10 mg/kg, route oral; conditions: read-out: Drug uptake; in short: as §4
[21] = Plasma concentration in cPP-induced feeding Sprague-Dawley rat model at 0.1 mg/kg, po after 1 hr; type: ADME, organism-based; design: dose 0.1 mg/kg, route oral; in short: as §4
[22] = Plasma concentration in cPP-induced feeding Sprague-Dawley rat model at 1 mg/kg, po after 1 hr; type: ADME, organism-based; design: dose 1 mg/kg, route oral; in short: as §4
[23] = Plasma concentration in cPP-induced feeding Sprague-Dawley rat model at 10 mg/kg, po after 1 hr; type: ADME, organism-based; design: dose 10 mg/kg, route oral; in short: as §4

Cytochrome P450 2C19, sequence (P33261 whole entry): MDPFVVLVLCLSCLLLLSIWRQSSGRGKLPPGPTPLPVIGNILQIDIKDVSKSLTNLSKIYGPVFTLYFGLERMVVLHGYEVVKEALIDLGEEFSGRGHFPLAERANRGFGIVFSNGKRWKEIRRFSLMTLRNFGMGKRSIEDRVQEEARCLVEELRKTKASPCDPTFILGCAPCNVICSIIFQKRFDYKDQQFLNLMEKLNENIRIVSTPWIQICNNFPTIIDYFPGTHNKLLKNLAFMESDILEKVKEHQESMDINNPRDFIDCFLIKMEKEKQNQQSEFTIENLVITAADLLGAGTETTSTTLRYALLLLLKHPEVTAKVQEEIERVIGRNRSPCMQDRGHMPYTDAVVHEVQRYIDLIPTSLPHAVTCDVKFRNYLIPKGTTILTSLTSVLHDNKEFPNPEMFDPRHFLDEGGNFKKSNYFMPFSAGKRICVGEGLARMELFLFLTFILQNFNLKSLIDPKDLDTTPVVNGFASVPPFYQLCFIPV
Cytochrome P450 2D6, sequence (P10635 whole entry): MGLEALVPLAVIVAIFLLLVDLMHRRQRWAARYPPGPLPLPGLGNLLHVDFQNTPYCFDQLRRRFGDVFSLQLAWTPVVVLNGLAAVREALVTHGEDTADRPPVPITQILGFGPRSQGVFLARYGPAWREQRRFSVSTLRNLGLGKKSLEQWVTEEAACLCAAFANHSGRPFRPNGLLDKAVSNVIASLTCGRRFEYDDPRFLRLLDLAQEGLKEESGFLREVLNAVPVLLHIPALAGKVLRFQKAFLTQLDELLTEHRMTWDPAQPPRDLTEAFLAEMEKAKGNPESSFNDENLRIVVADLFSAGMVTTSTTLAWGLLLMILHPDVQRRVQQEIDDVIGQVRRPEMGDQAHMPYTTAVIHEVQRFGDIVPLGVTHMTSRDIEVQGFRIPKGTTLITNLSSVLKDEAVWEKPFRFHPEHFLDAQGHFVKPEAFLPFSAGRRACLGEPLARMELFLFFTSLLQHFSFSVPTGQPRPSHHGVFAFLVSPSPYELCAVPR
Cytochrome P450 3A4, sequence (P08684 whole entry): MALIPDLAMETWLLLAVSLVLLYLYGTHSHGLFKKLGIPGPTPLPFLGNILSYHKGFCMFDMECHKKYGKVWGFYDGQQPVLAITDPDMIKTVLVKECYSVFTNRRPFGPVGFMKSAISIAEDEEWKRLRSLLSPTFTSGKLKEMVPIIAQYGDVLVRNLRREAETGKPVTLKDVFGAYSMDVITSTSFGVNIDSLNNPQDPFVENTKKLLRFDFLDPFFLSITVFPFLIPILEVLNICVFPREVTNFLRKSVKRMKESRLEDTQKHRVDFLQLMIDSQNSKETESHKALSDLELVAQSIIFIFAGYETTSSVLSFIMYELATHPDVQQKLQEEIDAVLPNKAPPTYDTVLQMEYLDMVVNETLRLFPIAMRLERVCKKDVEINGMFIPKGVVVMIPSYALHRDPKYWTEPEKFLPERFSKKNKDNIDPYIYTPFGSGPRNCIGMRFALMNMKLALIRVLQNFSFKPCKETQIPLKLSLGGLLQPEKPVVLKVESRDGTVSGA

SMILES: CC(C)S(=O)(=O)NC[C@H]1CC[C@H](NC(=O)Cn2ccc3cc(Cl)ccc32)CC1
- Ki [1]: 0.3 nM
- CLH (Liver microsomes [2]): 1.9 L/min
- CLH (Liver microsomes [3]): 11 mL/min
- concentration (Brain [4]): 54 nM
- concentration (Plasma [5]): 751 nM
- concentration (Plasma [6]): 8010 nM
- concentration (Brain [7]): 641 nM
- solubility [8]: 160 µM (≈ 68.2 µg/mL)
- logD [9]: 1.2
- fraction unbound [10]: 0.004
- inhibition (INH) (Cytochrome P450 3A4): Not Active
- inhibition (INH) (Cytochrome P450 2C8): Not Active
- inhibition (INH) (Cytochrome P450 1A2): Not Active
- inhibition (INH) (Cytochrome P450 2C19): Not Active
- inhibition (INH) (Cytochrome P450 2D6): Not Active
- bioavailability [11]: 79%
- clearance [12]: 15 mL/min/kg
- clearance [13]: 10 mL/min/kg
- half-life [14]: 7.2 h
- Tmax [15]: 2 h
- Cmax [16]: 480 ng/mL
- Vd [17]: 2.8 L/kg
- Activity (Rattus norvegicus): Dose-dependent effect
- minimal effective dose (Rattus norvegicus; read-out: MED): 0.1 mg/kg
- concentration at 1 h [18]: 6 ng/g
- concentration at 1 h [19]: 38 ng/g
- concentration at 1 h [20]: 132 ng/g
- concentration at 1 h [21]: 84 ng/mL
- concentration at 1 h [22]: 613 ng/mL
- concentration at 1 h [23]: 1260 ng/mL

SMILES: CC(C)S(=O)(=O)NC[C@H]1CC[C@H](NC(=O)CN2CCc3c2ccc(F)c3F)CC1
- Ki [1]: 1.5 nM
- CLH (Liver microsomes [2]): 4.5 L/min
- CLH (Liver microsomes [3]): 39 mL/min
- concentration (Brain [4]): 105 nM
- concentration (Plasma [5]): 1520 nM

SMILES: CC(C)S(=O)(=O)NC[C@H]1CC[C@H](NC(=O)Cn2ccc3ccc(Cl)cc32)CC1
- Ki [1]: 1 nM
- CLH (Liver microsomes [2]): 2.6 L/min
- CLH (Liver microsomes [3]): 37 mL/min
- concentration (Brain [4]): 134 nM
- concentration (Plasma [5]): 157 nM

SMILES: CC(C)S(=O)(=O)NC[C@H]1CC[C@H](NC(=O)Cn2c(=O)sc3cc(Cl)ccc32)CC1
- Ki [1]: 0.9 nM
- CLH (Liver microsomes [2]): 1 L/min
- CLH (Liver microsomes [3]): 12 mL/min
- concentration (Brain [4]): 11 nM
- concentration (Plasma [5]): 870 nM

SMILES: CC(C)S(=O)(=O)NC[C@H]1CC[C@H](NC(=O)Cn2ccc3ccccc32)CC1
- Ki [1]: 1.5 nM
- CLH (Liver microsomes [2]): 1 L/min
- CLH (Liver microsomes [3]): 27 mL/min
- concentration (Brain [4]): 81 nM
- concentration (Plasma [5]): 460 nM

SMILES: CC(C)S(=O)(=O)NC[C@H]1CC[C@H](NC(=O)Cc2cn(C)c3ccccc23)CC1
- Ki [1]: 2 nM
- CLH (Liver microsomes [2]): 1.2 L/min
- CLH (Liver microsomes [3]): 22 mL/min
- concentration (Brain [4]): 17 nM
- concentration (Plasma [5]): 296 nM

SMILES: CC(C)S(=O)(=O)NC[C@H]1CC[C@H](NC(=O)CN2CC(C)(C)c3cc(Cl)ccc32)CC1
- Ki [1]: 1.1 nM
- CLH (Liver microsomes [2]): 14 L/min
- CLH (Liver microsomes [3]): 205 mL/min
- concentration (Brain [4]): 50 nM
- concentration (Plasma [5]): 417 nM
